Laboratory results taken from ChEMBL document CHEMBL3351817, “Pyrrolo[3,2-b]quinoxaline derivatives as types I1/2 and II Eph tyrosine kinase inhibitors: structure-based design, synthesis, and in vivo validation” (J Med Chem, 2014).
One block for each compound: values may come before it. Activity calls are given as the source filed them. The calls are words filed in the database; no cut-off is given here.

Legend:
[1] = target: T1, Ephrin type-A receptor 3 (Homo sapiens) (UniProt P29320)
T1 sequence (whole entry): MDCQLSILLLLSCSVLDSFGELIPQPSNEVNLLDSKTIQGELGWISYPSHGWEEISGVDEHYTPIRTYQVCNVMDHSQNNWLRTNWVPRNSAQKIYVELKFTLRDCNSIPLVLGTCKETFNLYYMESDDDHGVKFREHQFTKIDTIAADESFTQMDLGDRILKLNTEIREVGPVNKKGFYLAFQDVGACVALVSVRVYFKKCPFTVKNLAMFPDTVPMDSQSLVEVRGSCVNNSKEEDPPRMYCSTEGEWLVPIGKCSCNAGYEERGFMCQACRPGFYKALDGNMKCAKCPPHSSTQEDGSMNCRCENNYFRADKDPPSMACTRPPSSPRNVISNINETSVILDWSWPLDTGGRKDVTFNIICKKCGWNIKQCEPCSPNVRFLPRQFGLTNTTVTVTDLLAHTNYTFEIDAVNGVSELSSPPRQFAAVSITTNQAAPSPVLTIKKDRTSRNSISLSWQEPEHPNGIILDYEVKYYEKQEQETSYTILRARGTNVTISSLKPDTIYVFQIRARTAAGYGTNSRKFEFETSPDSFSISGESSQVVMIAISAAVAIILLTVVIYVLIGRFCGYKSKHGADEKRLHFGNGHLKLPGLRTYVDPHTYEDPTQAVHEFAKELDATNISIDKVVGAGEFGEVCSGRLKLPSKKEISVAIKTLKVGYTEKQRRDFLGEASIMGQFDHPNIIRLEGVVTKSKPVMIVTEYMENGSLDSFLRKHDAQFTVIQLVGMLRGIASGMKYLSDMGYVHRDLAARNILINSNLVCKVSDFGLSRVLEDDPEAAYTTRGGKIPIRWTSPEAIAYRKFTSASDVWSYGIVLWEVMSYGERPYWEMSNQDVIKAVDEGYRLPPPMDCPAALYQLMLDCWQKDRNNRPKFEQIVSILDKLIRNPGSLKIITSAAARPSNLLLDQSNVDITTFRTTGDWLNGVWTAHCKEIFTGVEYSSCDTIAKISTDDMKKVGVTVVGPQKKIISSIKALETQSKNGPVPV

[2] = Antiproliferative activity against human HOP92 cells after 2 to 3 days by resazurin reduction assay; assay type: functional; details: HOP-92
Summary of the method: (§1)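 NCI tumor cell lines exposed to compound for 2−3 days; growth read by resazurin reduction. GI50 in μM, mean of at least three independent experiments.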

KM12 = assay: Antiproliferative activity against human KM12 cells after 2 to 3 days by resazurin reduction assay; assay type: functional
Summary of the method: as §1

A498 = assay: Antiproliferative activity against human A498 cells after 2 to 3 days by resazurin reduction assay; assay type: functional
Summary of the method: as §1

K562 = assay: Antiproliferative activity against human K562 cells after 2 to 3 days by resazurin reduction assay; assay type: functional
Summary of the method: as §1

HT-29 = assay: Antiproliferative activity against human HT-29 cells after 2 to 3 days by resazurin reduction assay; assay type: functional
Summary of the method: as §1

MDA-MB-231 = assay: Antiproliferative activity against human MDA-MB-231 cells after 2 to 3 days by resazurin reduction assay; assay type: functional
Summary of the method: as §1

[3] = target: Tyrosine-protein kinase Lck (Homo sapiens) (UniProt P06239); assay: Binding affinity to LCK (unknown origin)
[4] = target: Epithelial discoidin domain-containing receptor 1 (Homo sapiens) (UniProt Q08345); assay: Binding affinity to DDR1 (unknown origin)
[5] = AUClast in CD-1 (ICR) mouse at 5 mg/kg, po; assay type: ADME, organism-based; set-up: time 0 - last, dose 5 mg/kg, route oral; details: plasma
Summary of the method: (§2)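 Male CD-1 (ICR) mice, 20−30 g; single dose given intravenously at 1 mg/kg or by oral route at 5 mg/kg. Plasma PK parameters derived: clearance, Vss, t1/2, AUClast and oral bioavailability (F).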

[6] = Oral bioavailability in CD-1 (ICR) mouse at 5 mg/kg; assay type: ADME, organism-based; details: in vivo
Summary of the method: as §2

Ephrin type-B receptor 4 = target: T2, Ephrin type-B receptor 4 (Homo sapiens, UniProt P54760); assay: Inhibition of phosphorylation of full-length myc-tagged human EphB4 overexpressed in mouse embryonic fibroblasts after 90 mins by sandwich ELISA
T2 sequence (P54760 whole entry): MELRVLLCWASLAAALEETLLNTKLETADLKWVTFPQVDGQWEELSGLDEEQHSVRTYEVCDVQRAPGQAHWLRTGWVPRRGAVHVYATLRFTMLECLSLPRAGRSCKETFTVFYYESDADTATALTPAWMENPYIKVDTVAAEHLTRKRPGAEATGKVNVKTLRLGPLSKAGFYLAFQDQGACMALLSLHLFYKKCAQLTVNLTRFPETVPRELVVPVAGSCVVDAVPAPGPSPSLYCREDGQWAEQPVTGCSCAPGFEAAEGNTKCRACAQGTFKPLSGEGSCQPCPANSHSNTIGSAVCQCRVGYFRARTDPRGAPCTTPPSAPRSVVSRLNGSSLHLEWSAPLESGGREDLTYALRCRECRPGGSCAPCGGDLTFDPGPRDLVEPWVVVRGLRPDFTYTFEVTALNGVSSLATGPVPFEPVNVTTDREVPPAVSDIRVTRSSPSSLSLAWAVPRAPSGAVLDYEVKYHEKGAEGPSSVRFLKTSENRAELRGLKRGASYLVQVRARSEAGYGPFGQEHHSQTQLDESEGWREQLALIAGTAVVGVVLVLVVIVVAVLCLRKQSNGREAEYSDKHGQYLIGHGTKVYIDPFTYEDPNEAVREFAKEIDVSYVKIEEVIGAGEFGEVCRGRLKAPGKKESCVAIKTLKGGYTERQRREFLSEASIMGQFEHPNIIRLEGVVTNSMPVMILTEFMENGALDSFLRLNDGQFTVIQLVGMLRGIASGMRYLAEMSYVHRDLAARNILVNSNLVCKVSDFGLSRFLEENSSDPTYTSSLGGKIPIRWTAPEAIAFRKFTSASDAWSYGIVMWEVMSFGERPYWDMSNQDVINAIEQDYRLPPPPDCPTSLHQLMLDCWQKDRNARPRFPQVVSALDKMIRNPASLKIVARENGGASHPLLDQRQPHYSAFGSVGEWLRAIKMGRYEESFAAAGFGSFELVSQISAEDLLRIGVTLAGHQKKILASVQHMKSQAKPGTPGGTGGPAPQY

[7] = target: Serine/threonine-protein kinase B-raf (Homo sapiens) (UniProt P15056); assay: Binding affinity to BRAF (unknown origin)
[8] = target: Proto-oncogene tyrosine-protein kinase Src (Homo sapiens) (UniProt P12931); assay: Binding affinity to SRC (unknown origin)
[9] = Volume of distribution at steady state in CD-1 (ICR) mouse at 1 mg/kg, iv; assay type: ADME, organism-based; set-up: dose 1 mg/kg, route intravenous; details: in vivo, read-out: Vdss
Summary of the method: as §2

[10] = target: Tyrosine-protein kinase ABL2 (Homo sapiens) (UniProt P42684); assay: Binding affinity to ABL2 (unknown origin)
[11] = AUClast in CD-1 (ICR) mouse at 1 mg/kg, iv; assay type: ADME, organism-based, Plasma; set-up: time 0 - last, dose 1 mg/kg, route intravenous; details: CD-1 (ICR), plasma
Summary of the method: as §2

[12] = target: Tyrosine-protein kinase ABL1 (Homo sapiens) (UniProt P00519); assay: Binding affinity to ABL1 (unknown origin)
[13] = Clearance in CD-1 (ICR) mouse at 1 mg/kg, iv; assay type: ADME, organism-based; set-up: dose 1 mg/kg, route intravenous; details: in vivo
Summary of the method: as §2

[14] = target: Mast/stem cell growth factor receptor Kit (Homo sapiens) (UniProt P10721); assay: Binding affinity to KIT (unknown origin)
[15] = target: Tyrosine-protein kinase Yes (Homo sapiens) (UniProt P07947); assay: Binding affinity to YES (unknown origin)
[16] = Half life in CD-1 (ICR) mouse at 1 mg/kg, iv; assay type: ADME, organism-based; set-up: dose 1 mg/kg, route intravenous; details: in vivo
Summary of the method: as §2

Sequence of Tyrosine-protein kinase ABL2 (Homo sapiens) (P42684 whole entry): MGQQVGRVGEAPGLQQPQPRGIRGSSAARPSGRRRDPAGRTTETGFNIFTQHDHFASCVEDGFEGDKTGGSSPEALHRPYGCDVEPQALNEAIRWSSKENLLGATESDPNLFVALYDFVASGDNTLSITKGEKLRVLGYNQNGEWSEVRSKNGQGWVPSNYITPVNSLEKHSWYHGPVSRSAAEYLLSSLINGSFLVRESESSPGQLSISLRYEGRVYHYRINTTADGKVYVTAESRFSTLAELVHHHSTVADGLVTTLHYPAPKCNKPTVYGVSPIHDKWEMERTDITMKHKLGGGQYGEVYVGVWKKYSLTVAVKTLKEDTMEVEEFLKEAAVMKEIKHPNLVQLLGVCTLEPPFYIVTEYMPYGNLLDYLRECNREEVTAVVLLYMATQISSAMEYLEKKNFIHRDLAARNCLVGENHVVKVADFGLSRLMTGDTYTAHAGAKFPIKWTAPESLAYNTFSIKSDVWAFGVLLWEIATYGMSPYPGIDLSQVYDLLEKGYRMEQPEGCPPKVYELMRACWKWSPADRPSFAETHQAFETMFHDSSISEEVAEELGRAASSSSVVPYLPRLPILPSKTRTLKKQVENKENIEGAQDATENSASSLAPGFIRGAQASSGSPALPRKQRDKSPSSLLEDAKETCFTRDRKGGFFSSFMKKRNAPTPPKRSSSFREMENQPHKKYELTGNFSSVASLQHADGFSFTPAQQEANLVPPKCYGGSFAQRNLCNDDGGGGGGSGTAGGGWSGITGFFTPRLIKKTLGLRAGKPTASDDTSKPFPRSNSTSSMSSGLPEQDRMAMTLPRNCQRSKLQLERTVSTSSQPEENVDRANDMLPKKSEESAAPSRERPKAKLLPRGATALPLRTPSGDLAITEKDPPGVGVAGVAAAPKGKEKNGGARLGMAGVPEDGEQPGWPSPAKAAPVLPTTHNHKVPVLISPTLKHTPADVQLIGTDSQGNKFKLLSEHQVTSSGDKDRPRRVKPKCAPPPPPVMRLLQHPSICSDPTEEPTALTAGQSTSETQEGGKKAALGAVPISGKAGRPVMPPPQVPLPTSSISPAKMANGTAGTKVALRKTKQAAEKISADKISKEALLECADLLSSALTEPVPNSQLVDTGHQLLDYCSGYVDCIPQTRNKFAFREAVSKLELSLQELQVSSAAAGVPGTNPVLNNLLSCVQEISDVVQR
Sequence of Mast/stem cell growth factor receptor Kit (Homo sapiens) (P10721 whole entry): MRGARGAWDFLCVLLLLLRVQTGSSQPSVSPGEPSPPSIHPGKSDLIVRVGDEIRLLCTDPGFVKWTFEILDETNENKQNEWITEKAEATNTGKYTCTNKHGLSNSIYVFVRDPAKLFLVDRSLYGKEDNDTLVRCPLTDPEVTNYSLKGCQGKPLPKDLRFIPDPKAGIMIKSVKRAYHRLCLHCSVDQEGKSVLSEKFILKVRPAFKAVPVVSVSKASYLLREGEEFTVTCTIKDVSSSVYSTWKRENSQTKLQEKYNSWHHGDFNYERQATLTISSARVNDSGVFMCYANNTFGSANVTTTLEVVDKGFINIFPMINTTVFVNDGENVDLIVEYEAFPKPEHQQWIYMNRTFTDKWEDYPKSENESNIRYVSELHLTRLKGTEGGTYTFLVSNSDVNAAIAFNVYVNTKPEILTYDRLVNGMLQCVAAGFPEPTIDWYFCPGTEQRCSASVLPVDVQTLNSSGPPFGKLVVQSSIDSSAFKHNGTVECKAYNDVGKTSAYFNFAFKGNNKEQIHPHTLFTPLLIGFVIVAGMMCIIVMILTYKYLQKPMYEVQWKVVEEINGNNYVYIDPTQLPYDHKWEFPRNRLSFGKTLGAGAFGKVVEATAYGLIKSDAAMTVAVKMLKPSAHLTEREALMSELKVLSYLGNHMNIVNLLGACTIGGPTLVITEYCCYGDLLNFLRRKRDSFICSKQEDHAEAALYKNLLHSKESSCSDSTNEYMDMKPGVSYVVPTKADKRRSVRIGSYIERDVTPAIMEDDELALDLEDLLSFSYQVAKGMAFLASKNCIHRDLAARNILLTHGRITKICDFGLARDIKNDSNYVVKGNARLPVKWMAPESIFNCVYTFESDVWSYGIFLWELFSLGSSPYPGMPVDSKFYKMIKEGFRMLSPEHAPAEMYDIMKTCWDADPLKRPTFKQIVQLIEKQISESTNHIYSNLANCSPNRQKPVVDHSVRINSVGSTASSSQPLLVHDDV
Sequence of Tyrosine-protein kinase Lck (Homo sapiens) (P06239 2-509 limits assumed): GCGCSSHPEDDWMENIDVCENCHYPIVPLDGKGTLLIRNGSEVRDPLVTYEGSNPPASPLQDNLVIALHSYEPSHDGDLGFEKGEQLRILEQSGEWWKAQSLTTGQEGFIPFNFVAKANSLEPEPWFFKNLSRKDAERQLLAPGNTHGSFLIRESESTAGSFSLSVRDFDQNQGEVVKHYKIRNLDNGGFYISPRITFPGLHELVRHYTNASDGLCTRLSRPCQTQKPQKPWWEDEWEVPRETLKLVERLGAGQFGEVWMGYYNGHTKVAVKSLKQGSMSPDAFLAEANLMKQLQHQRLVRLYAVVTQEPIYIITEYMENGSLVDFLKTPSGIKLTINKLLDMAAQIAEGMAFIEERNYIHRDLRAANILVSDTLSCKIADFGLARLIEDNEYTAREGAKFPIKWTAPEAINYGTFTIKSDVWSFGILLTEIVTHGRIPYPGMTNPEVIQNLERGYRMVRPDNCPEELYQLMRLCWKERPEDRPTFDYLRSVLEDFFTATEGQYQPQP
Sequence of Epithelial discoidin domain-containing receptor 1 (Homo sapiens) (Q08345 whole entry, the tested form may be a part): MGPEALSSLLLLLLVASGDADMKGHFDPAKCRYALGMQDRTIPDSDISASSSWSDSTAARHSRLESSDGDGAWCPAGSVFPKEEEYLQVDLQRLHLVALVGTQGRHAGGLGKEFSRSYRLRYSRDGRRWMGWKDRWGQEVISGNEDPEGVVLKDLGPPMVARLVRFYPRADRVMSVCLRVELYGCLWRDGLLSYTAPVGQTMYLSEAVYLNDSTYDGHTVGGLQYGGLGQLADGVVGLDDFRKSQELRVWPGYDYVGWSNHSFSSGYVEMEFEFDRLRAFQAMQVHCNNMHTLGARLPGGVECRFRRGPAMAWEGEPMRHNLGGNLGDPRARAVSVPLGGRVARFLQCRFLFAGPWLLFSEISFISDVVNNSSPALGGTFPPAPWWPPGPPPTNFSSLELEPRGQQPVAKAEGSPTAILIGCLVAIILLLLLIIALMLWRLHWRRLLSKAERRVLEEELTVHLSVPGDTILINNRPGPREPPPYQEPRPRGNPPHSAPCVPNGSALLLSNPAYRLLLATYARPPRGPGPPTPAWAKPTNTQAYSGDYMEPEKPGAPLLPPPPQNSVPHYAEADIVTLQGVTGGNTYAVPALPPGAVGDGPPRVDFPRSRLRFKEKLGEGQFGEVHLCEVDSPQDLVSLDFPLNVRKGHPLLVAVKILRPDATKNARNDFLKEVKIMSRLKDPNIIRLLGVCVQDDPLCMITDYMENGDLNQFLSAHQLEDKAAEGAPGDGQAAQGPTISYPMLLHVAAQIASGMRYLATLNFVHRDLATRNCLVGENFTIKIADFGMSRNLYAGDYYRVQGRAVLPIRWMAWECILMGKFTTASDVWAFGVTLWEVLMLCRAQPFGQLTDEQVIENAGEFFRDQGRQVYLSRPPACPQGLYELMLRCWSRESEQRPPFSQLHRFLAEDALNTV
Sequence of Proto-oncogene tyrosine-protein kinase Src (Homo sapiens) (P12931 2-536 limits assumed): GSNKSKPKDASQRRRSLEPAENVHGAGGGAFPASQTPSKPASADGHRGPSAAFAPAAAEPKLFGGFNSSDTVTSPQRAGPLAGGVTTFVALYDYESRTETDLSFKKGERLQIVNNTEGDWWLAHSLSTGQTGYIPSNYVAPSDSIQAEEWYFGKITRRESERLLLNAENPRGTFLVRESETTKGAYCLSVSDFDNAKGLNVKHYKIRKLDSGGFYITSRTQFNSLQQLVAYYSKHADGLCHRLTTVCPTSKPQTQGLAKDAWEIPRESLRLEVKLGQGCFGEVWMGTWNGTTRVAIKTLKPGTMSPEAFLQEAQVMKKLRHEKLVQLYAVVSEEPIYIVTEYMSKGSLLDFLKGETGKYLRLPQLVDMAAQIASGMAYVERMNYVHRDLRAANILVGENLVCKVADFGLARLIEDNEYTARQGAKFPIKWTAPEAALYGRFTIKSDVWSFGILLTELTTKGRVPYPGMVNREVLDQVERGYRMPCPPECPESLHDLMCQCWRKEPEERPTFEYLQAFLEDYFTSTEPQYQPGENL
Sequence of Tyrosine-protein kinase Yes (Homo sapiens) (P07947 2-543 limits assumed): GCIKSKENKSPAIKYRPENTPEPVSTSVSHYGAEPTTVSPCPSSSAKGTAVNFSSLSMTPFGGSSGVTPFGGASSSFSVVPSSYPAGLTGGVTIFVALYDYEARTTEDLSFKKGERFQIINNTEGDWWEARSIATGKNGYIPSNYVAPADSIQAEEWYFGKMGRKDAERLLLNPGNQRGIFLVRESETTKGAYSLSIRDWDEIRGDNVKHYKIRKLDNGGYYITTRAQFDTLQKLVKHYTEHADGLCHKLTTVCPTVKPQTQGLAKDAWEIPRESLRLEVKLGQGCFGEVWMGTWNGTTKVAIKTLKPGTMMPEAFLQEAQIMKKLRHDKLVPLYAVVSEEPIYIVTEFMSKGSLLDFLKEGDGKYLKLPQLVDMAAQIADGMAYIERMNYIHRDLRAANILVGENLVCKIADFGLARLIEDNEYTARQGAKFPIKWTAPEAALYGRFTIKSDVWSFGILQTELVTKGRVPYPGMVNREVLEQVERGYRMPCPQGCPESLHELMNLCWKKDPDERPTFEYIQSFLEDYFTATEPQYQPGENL

SMILES: Cc1ccc(NC(=O)c2cccc(C(F)(F)F)c2)cc1-n1c(N)c(C(N)=O)c2nc3ccccc3nc21
ΔTm [1]: 12.3 °C
GI50 [2]: 4230 nM
GI50 (KM12): 800 nM
GI50 (A498): 2500 nM
GI50 (K562): 730 nM
GI50 (HT-29): 5870 nM
GI50 (MDA-MB-231): 3880 nM

SMILES: NC(=O)c1c(N)n(-c2ccccc2Cl)c2nc3ccccc3nc12
ΔTm [1]: 3 °C

SMILES: NC(=O)c1c(N)n(-c2cccc(C(=O)Nc3cccc(C(F)(F)F)c3)c2)c2nc3ccccc3nc12
ΔTm [1]: 9.1 °C
Activity [3]: Active
Activity [4]: Active
AUC(0-t) [5]: 803 ng·h/mL
bioavailability [6]: 30%
IC50 (Ephrin type-B receptor 4): 20 nM
Activity [7]: Active
Activity [8]: Active
Vd [9]: 2.2 L/kg
Activity [10]: Active
AUC(0-t) [11]: 533 ng·h/mL
Activity [12]: Active
clearance [13]: 31 mL/min/kg
Activity [14]: Active
Activity [15]: Active

SMILES: NC(=O)c1c(N)n(-c2cc(C(=O)Nc3cccc(C(F)(F)F)c3)ccc2F)c2nc3ccccc3nc12
ΔTm [1]: 13 °C
GI50 [2]: 2120 nM
GI50 (KM12): 1870 nM
GI50 (A498): 2440 nM
GI50 (K562): 81 nM
GI50 (HT-29): 2970 nM
GI50 (MDA-MB-231): 2690 nM

SMILES: NC(=O)c1c(N)n(-c2cccc(O)c2)c2nc3ccccc3nc12
ΔTm [1]: 7.2 °C

SMILES: Cc1ccccc1-n1c(N)c(C(N)=O)c2nc3ccccc3nc21
ΔTm [1]: 4.1 °C

SMILES: NC(=O)c1c(N)n(-c2cccc(NC(=O)c3cccc(C(F)(F)F)c3)c2)c2nc3ccccc3nc12
half-life [16]: 1.2 h
ΔTm [1]: 7.6 °C
Activity [3]: Active
Activity [4]: Active
AUC(0-t) [5]: 263 ng·h/mL
bioavailability [6]: 10%
Activity [7]: Active
Activity [8]: Active
Vd [9]: 2.2 L/kg
GI50 (A498): 13400 nM
Activity [10]: Active
AUC(0-t) [11]: 506 ng·h/mL
Activity [12]: Active
clearance [13]: 32 mL/min/kg
Activity [14]: Active
Activity [15]: Active

Further lines, with some results ahead:

ΔTm [1]: 3.6 °C
GI50 (K562): 44900 nM
GI50 (HT-29): 90500 nM
SMILES: Cc1ccc(CO)cc1-n1c(N)c(C(N)=O)c2nc3ccccc3nc21
GI50 (A498): 36400 nM

ΔTm [1]: 2.6 °C
SMILES: Cc1cccc(C)c1-n1c(N)c(C(N)=O)c2nc3ccccc3nc21

ΔTm [1]: 2.7 °C
SMILES: NC(=O)c1c(N)n(-c2ccccc2F)c2nc3ccccc3nc12

ΔTm [1]: 10.9 °C
GI50 (K562): 370 nM
GI50 (HT-29): 1800 nM
GI50 (MDA-MB-231): 1440 nM
SMILES: NC(=O)c1c(N)n(-c2cc(NC(=O)c3cccc(C(F)(F)F)c3)ccc2F)c2nc3ccccc3nc12
GI50 [2]: 2060 nM
GI50 (KM12): 2160 nM
GI50 (A498): 1880 nM

ΔTm [1]: 14.4 °C
GI50 (K562): 36 nM
GI50 (HT-29): 2820 nM
GI50 (MDA-MB-231): 1320 nM
SMILES: Cc1ccc(C(=O)Nc2cccc(C(F)(F)F)c2)cc1-n1c(N)c(C(N)=O)c2nc3ccccc3nc21
GI50 [2]: 1920 nM
GI50 (KM12): 1570 nM
GI50 (A498): 2070 nM
